Data on 26 compounds can be found in ChEMBL document CHEMBL1687897, “Design, synthesis and biological activity of pyrazolo[1,5-a]pyrimidin-7(4H)-ones as novel Kv7/KCNQ potassium channel activators” (Eur J Med Chem, 2011).

Assay [1] addresses T1, Voltage-gated potassium channel, KQT; KCNQ2(Kv7.2)/KCNQ3(Kv7.3) (Homo sapiens) (UniProt O43526+O43525). Nature of the assay: Activation of KCNQ2/Q3 expressed in CHO cells at 100 uM by atomic absorption Rb'+ efflux assay. In kind it is cell-based. An outline of the steps:
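Stable KCNQ2/KCNQ3 CHO cells were Rb+-loaded 3 h at 37 °C and washed. Compound was given once at a single screening concentration in 20 mM K+ depolarization buffer for 10 min. Supernatant Rb+ was measured by flame atomic absorption at 780 nm. A rubidium response under 15% of control was scored as no activity.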

Assay [2] addresses Voltage-gated potassium channel, KQT; KCNQ2(Kv7.2)/KCNQ3(Kv7.3) (Homo sapiens, UniProt O43525+O43526). The assay is described as follows: Activation of KCNQ2/Q3 expressed in CHO cells by atomic absorption Rb'+ efflux assay. In kind it is cell-based. An outline of the steps: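 CHO cells stably expressing KCNQ2/KCNQ3 were plated at 20,000 cells/well overnight at 37 °C. They were loaded 3 h in buffer containing 5.4 mM RbCl (pH 7.4), then washed three times with 5.4 mM KCl buffer. Compound was applied in 20 mM K+ depolarization buffer for 10 min. Supernatant Rb+ was read by flame atomic absorption at 780 nm against a 0–5 mg/l calibration. EC50 from n = 3.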

The target in assay [3] is T1, Voltage-gated potassium channel, KQT; KCNQ2(Kv7.2)/KCNQ3(Kv7.3) (Homo sapiens). The assay is described as follows: Activation of human KCNQ2/Q3 expressed in CHO cells assessed as increase in channel current at -40 mV holding potential at 10 uM by whole cell patch-clamp assay. Format: cell-based. An outline of the steps: (§1)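 Perforated whole-cell patch clamp was run on CHO cells stably expressing KCNQ2/KCNQ3. Cells were held at −80 mV for 500 ms, stepped to −40 mV for 800 ms, then returned to −80 mV for 800 ms. The activation current and the deactivation tail current were measured, with a time course of current recorded at −40 mV.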
(The patch-clamp technique gives a direct electrical read-out from membranes.)

For assay [4] the target is unchanged. Nature of the assay: Activation of human KCNQ2/Q3 expressed in CHO cells assessed as increase in channel current at -40 mV holding potential at 100 uM by whole cell patch-clamp assay. Format: cell-based. An outline of the steps: as §1
For assay [5] the target is unchanged. The assay is described as follows: Activation of human KCNQ2/Q3 expressed in CHO cells held at -80 mV for 500 ms followed by depolarized to -40 mV for 800 ms followed by 800 ms pulse-back to -80 mV assessed as increase in both activation and deactivation tail current at 100 uM by whole cell patch-clamp assay.
For assay [6] the target is unchanged. Nature of the assay: Activation of human KCNQ2/Q3 expressed in CHO cells held at -80 mV for 500 ms followed by depolarized to -40 mV for 800 ms followed by 800 ms pulse-back to -80 mV assessed as increase in both activation and deactivation tail current at 10 uM by whole cell patch-clamp assay.
Assay [7] has as its target T2, Potassium voltage-gated channel subfamily KQT member 1 (Homo sapiens, UniProt P51787).
T2 sequence (P51787 whole entry): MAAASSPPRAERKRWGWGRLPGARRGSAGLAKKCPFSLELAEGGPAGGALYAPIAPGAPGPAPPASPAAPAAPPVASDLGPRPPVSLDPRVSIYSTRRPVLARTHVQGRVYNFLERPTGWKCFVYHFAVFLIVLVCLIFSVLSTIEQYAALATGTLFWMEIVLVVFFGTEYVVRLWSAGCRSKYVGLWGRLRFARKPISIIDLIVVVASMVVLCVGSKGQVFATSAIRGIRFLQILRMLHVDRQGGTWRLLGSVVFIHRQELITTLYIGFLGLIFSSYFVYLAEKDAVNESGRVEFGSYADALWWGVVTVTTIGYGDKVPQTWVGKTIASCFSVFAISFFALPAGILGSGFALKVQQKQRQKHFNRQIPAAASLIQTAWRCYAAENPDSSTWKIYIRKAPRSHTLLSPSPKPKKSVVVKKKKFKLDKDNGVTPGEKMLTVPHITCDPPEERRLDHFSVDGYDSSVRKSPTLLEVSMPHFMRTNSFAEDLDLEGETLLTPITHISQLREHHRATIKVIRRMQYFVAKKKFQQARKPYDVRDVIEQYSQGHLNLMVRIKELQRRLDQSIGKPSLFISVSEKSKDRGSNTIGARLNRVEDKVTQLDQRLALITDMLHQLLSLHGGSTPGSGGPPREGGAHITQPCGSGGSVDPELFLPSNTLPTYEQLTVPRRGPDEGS
Nature of the assay: Activation of KCNQ1 expressed in HEK293 cells by atomic absorption Rb'+ efflux assay. In kind it is cell-based. An outline of the steps:
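HEK293 cells stably expressing KCNQ1 (G418 selection) were plated at 20,000 cells/well overnight. They were loaded 3 h with 5.4 mM RbCl buffer at 37 °C and washed. Compound was applied in 20 mM K+ depolarization buffer for 10 min. Supernatant Rb+ was measured by flame atomic absorption at 780 nm. EC50 from n = 3.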

Assay [8] in a line: Selectivity ratio of EC50 for KCNQ1 to KCNQ2/Q3 by atomic absorption Rb'+ efflux assay.

Calls of active or inactive are those of the source. The calls are words filed in the database; no cut-off is given here.

Sequence of Voltage-gated potassium channel, KQT; KCNQ2(Kv7.2)/KCNQ3(Kv7.3) (O43526 whole entry): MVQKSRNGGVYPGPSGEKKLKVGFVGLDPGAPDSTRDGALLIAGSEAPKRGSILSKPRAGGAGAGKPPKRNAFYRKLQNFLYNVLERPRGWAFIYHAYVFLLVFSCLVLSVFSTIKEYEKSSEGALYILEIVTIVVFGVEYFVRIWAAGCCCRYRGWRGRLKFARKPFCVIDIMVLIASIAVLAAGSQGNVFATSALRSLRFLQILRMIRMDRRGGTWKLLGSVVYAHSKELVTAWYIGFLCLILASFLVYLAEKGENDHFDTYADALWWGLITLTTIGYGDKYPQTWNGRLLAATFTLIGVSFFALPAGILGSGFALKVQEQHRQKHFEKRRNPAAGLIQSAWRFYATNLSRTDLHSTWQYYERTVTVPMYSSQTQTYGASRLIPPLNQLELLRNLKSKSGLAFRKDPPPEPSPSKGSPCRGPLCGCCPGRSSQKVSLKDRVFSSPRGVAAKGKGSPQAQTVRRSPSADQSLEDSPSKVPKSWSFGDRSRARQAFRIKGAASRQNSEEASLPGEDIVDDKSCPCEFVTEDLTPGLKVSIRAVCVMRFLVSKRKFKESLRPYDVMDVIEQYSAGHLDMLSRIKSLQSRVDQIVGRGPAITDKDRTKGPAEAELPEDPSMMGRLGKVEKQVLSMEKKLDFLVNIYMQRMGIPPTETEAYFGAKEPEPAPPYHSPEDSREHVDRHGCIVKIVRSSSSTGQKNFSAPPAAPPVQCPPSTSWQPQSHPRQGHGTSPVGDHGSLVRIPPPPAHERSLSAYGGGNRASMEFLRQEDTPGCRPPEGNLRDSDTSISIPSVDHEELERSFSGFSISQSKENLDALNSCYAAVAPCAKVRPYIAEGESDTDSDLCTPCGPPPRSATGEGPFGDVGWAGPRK
Sequence of Voltage-gated potassium channel, KQT; KCNQ2(Kv7.2)/KCNQ3(Kv7.3) (O43525 whole entry): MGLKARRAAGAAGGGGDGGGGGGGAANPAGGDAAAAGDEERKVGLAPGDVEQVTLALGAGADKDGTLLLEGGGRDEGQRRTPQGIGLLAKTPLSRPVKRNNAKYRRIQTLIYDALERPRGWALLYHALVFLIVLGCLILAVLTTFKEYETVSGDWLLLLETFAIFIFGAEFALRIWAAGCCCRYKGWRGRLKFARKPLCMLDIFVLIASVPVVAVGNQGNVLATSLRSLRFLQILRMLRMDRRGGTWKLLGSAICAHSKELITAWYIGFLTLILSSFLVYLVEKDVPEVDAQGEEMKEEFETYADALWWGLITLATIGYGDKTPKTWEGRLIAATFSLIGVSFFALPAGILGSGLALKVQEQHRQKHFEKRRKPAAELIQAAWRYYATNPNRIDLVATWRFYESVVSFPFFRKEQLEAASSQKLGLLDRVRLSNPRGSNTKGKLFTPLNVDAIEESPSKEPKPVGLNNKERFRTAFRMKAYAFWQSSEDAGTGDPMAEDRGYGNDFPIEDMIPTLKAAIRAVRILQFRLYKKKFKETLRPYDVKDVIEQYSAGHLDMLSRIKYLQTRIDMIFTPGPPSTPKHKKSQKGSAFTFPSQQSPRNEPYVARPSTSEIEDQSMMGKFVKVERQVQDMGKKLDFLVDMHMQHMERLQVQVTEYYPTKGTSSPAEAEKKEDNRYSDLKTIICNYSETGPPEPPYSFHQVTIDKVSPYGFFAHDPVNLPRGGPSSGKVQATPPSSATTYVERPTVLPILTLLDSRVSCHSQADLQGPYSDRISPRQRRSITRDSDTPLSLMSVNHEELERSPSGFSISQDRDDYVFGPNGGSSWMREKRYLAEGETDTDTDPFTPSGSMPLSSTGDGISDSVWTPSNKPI

As to `Cc1cc(O)n2nc(C(F)(F)F)c(-c3ccccc3)c2n1`, the outcome in assay [1] was inactive.
By EC50 is commonly meant the concentration that produces a half-maximal response. A high value points to a need for much substance. In turn, `O=c1cc(-c2cc(F)c(F)c(F)c2F)[nH]c2c(-c3ccccc3)c(C(F)(F)F)nn12` registered an EC50 in assay [2] of 600 nM.
The same measure, in the same setting: the figure for `O=c1cc(CCl)[nH]c2c(-c3cccc4ccccc34)c(C(F)(F)F)nn12` is 1250 nM.
For `Cc1nn2c(=O)cc(CCl)[nH]c2c1-c1ccccc1`, in assay [1], the result was inactive.
As to `O=c1cc(CN2CCCCC2)[nH]c2c(-c3ccccc3)c(C(F)(F)F)nn12`, the result in assay [1] was inactive.
In the case of `O=c1cc(C(F)(F)F)[nH]c2c(-c3cccc4ccccc34)c(C(F)(F)F)nn12`, in assay [2], the response was half-maximal at 4980 nM (EC50).
Still for that read-out and setting: the figure for `O=c1cc(-c2cc(F)c(F)cc2F)[nH]c2c(-c3ccc(Cl)cc3)c(C(F)(F)F)nn12` is 210 nM.
In turn, `CC(C)(C)c1cc(=O)n2nc(C(F)(F)F)c(-c3cccc4ccccc34)c2[nH]1` yielded an EC50 in assay [2] of 19300 nM.
The compound `COc1ccc(-c2c(C(F)(F)F)nn3c(=O)cc(-c4cc(F)c(Cl)nc4Cl)[nH]c23)cc1OC` displayed an EC50 in assay [2] of 230 nM.
In the case of `O=c1cc(C(F)F)[nH]c2c(-c3ccccc3)c(C(F)(F)F)nn12`, the response in assay [2] was half-maximal at 4290 nM (EC50).
The compound `CCOC(=O)Nc1ccc(NCc2ccc(F)cc2)cc1N` [EZOGABINE] showed an EC50 in assay [2] of 430 nM. In addition, the result in assay [3] was Active.
`O=c1cc(C(F)(F)F)[nH]c2c(-c3ccc(Cl)cc3)c(C(F)(F)F)nn12` gave an EC50 in assay [2] of 2060 nM.
Take `O=c1cc(C(F)(F)F)[nH]c2c(-c3c[nH]c4ccccc34)c(C(F)(F)F)nn12`: in assay [1], the result was inactive.
On to `O=c1cc(-c2cccc([N+](=O)[O-])c2)[nH]c2c(-c3ccccc3)c(C(F)(F)F)nn12`, for which a half-maximal effect in assay [2] (EC50) was put at 570 nM.
Same read-out and setting: the value for `O=c1cc(CCl)[nH]c2c(-c3ccc(Cl)cc3)c(C(F)(F)F)nn12` was 2330 nM.
On to `Oc1cc(-c2ccccc2)nc2c(-c3ccccc3)c(C(F)(F)F)nn12`, for which the outcome in assay [1] was inactive.
In assay [2], `CC(C)(C)c1cc(=O)n2nc(C(F)(F)F)c(-c3ccccc3)c2[nH]1` yielded an EC50 of 6190 nM. That is a single-digit micromolar value.
Compound `O=c1cc(C(F)(F)F)[nH]c2c(-c3ccccc3)c(C(F)(F)F)nn12` yielded an EC50 in assay [2] of 1460 nM. Further, the outcome in assay [4] and in assay [5] was Active.
As to `O=c1cc(C(F)(F)F)[nH]c2c(-c3ccccc3)cnn12`, the outcome in assay [1] was inactive.
With `O=c1cc(-c2cc(F)c(F)c(F)c2F)[nH]c2c(-c3cccs3)c(C(F)(F)F)nn12`, it took 160 nM to reach a half-maximal effect in assay [2] (EC50).
Still for that read-out and setting: the value for `O=c1cc(-c2cccc([N+](=O)[O-])c2)[nH]c2c(-c3cccs3)c(C(F)(F)F)nn12` was 580 nM.
In the case of `O=c1cc(-c2cc(F)c(Cl)nc2Cl)[nH]c2c(-c3ccccc3)c(C(F)(F)F)nn12`, the figures for the EC50 in assay [2] and in assay [7] were 60 nM and 49.3 µM, respectively. The result in assay [6] and in assay [3] was Active. For the same compound, in assay [8], the Ratio EC50 stood at 800.
On to `COc1ccc(-c2cc(=O)n3nc(C(F)(F)F)c(-c4ccccc4)c3[nH]2)cc1`, for which, in assay [2], the 50% effective concentration (EC50) amounted to 1930 nM.
`O=c1cc(CCl)[nH]c2c(-c3ccccc3)c(C(F)(F)F)nn12` registered an EC50 in assay [2] of 2270 nM. The outcome in assay [4] and in assay [5] was Active.
The compound `O=c1cc(-c2cc(F)c(Cl)nc2Cl)[nH]c2c(-c3cccc4ccccc34)c(C(F)(F)F)nn12` yielded an EC50 in assay [2] of 150 nM. The outcome in assay [6] and in assay [3] was Active.
In the case of `CCOC(=O)c1c(C(F)(F)F)nn2c(=O)cc(CCl)[nH]c12`, the result in assay [1] was inactive.
